Reference: ChEMBL document CHEMBL1144469, “Comprehensive analysis of the effects of ordinary nutrients on hepatitis C virus RNA replication in cell culture” (Antimicrob Agents Chemother, 2007)
Active and inactive are the calls of the source. The rule behind the calls is not given here.

Experiments:
Hepatitis C virus [1] = test: Enhancement of HCV RNA replication in OR6 cells after 72 hrs by luciferase reporter assay; type: functional, organism-based; settings: Hepacivirus hominis
How it was run: (§1)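 OR6 cells (HuH-7 carrying genome-length HCV-O genotype 1b RNA with a Renilla luciferase-NeoR fusion) are seeded in triplicate, 1.0–1.5 × 10^4 per well, and grown 24 h. Nutrients are then added for 72 h, or 24 h in the time course. Renilla luciferase is read from cell lysates and expressed as % of untreated cells. Liposoluble nutrients are carried in DMSO or ethanol at 0.1% final. EC50 is obtained by sigmoid regression.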

Hepatitis C virus [2] = test: Antiviral activity against HCV assessed as inhibition of HCV RNA replication in OR6 cells after 72 hrs by luciferase reporter assay; type: functional, organism-based, Hepacivirus hominis; settings: OR6, 72 h; how it was run: as §1
[3] = Cytotoxicity against human OR6 cells after 72 hrs; type: cell-based; settings: or6, 72 h
How it was run: (§2)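 For viability, OR6 cells are plated in triplicate and grown 24 h: 4.5–5 × 10^4 cells (72 h assay) or 1–1.5 × 10^4 cells (120 h assay). Nutrients are then applied for 72 or 120 h. Viable cells are counted by trypan blue exclusion and expressed as % of the untreated cell number.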

Hepatitis C virus [4] = test: Antiviral activity against HCV assessed as suppression of HCV RNA replication in ORN/3-5B/KE/poly cells after 72 hrs by luciferase reporter assay; type: functional, organism-based; settings: Hepacivirus hominis
How it was run: (§3)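 Polyclonal HuH-7 lines carrying either genome-length (ORN/C-5B/KE/poly) or subgenomic (ORN/3-5B/KE/poly) HCV-O genotype 1b RNA with a Renilla luciferase reporter are kept in DMEM with 10% FBS and G418 300 μg/ml. They are treated as in the OR6 assay for 72 h. Renilla luciferase is then measured and expressed as % of untreated cells.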

[5] = Cytotoxicity against human OR6 cells after 120 hrs by cell viability assay; type: cell-based; settings: or6, 120 h; how it was run: as §2
Hepatitis C virus [6] = test: Antiviral activity against HCV assessed as inhibition of HCV RNA replication in OR6 cells after 24 hrs by luciferase reporter assay; type: functional, organism-based; settings: Hepacivirus hominis; how it was run: as §1
Hepatitis C virus [7] = test: Antiviral activity against HCV assessed as suppression of HCV RNA replication in ORN/C-5B/KE/poly cells after 72 hrs by luciferase reporter assay; type: functional; settings: Hepacivirus hominis; how it was run: as §3
[8] = Cytotoxicity against human OR6 cells after 120 hrs; type: cell-based; settings: or6, 120 h; how it was run: as §2
Hepatitis C virus [9] = test: Antiviral activity against HCV assessed as inhibition of HCV RNA replication in OR6 cells at 50 uM after 120 hrs by luciferase reporter assay; type: functional, Hepacivirus hominis; settings: OR6, 120 h
How it was run: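 The time course uses OR6 cells (HuH-7, genome-length HCV genotype 1b RL reporter), 0.5 × 10^4 cells per well in triplicate, grown 24 h before exposure. Treatment runs 120 h at the stated 50 μM. Renilla luciferase activity in lysates is given as % of untreated control.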

Hepatitis C virus [10] = test: Enhancement of HCV RNA replication in ORN/C-5B/KE/poly cells after 72 hrs by luciferase reporter assay; type: functional, organism-based; settings: Hepacivirus hominis; how it was run: as §3
Hepatitis C virus [11] = test: Enhancement of HCV RNA replication in ORN/3-5B/KE/poly cells after 72 hrs by luciferase reporter assay; type: functional, organism-based; settings: Hepacivirus hominis; how it was run: as §3

Compound	Activity (Hepatitis C virus [1])	EC50 (Hepatitis C virus [2]) [µM]	Activity [3]	Activity (Hepatitis C virus [4])	Activity [5]	Activity (Hepatitis C virus [7])	Activity [8]	also measured
CC1=C(/C=C/C(C)=C/C=C/C(C)=C/CO)C(C)(C)CCC1	Active	–	–	–	–	–	–	–
O=C1O[C@H]([C@@H](O)CO)C(O)=C1O	Active	–	–	–	–	–	–	–
O=[Se](=O)(O)O	Active	–	–	–	–	–	–	–
CCCCC/C=C\C/C=C\C/C=C\C/C=C\CCCC(=O)O [ARACHIDONIC ACID]	–	22.1	–	–	–	–	–	–
CC1=C(/C=C/C(C)=C/C=C/C(C)=C/C=C/C=C(C)/C=C/C=C(C)/C=C/C2=C(C)CCCC2(C)C)C(C)(C)CCC1 [BETA CAROTENE]	–	6.3	Non-toxic	Active	Non-toxic	Active	Non-toxic	Activity (Hepatitis C virus [6]): Active
CC/C=C\C/C=C\C/C=C\C/C=C\C/C=C\C/C=C\CCC(=O)O [DOCONEXENT]	–	37	–	–	–	–	–	–
C=C1CC[C@H](O)C/C1=C/C=C1\CCC[C@]2(C)[C@@H]([C@H](C)/C=C/[C@H](C)C(C)C)CC[C@@H]12 [ERGOCALCIFEROL]	–	3.8	Non-toxic	Active	Non-toxic	Active	Non-toxic	Activity (Hepatitis C virus [6]): Active
CC/C=C\C/C=C\C/C=C\C/C=C\C/C=C\CCCC(=O)O [ICOSAPENT]	–	36.2	–	–	–	–	–	–
CCCCC/C=C\C/C=C\CCCCCCCC(=O)O [LINOLEIC ACID]	–	20.2	Non-toxic	Active	Non-toxic	Active	Non-toxic	inhibition at 50 µM (Hepatitis C virus [9]): 90%
VITAMIN E	Active	–	–	–	–	Active	–	Activity (Hepatitis C virus [10]): Active; Activity (Hepatitis C virus [11]): inactive
